Screening results (PubChem)
In the library only some 2.6% were active in any assay of this set; here they are far more common.
TAAR1 agonist: human TAAR1 agonism; Q96RJ0; CHO RD-HGA16 TAAR1, Fluo-8 calcium fluorescence; vehicle wells 0%, saturating PEA agonist 100%; activation, % at 3 µM; 360,000 compounds, 0.99% hits;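 active = activation above the mean activation of all test compounds in the run plus 3 SD, cut at about 38% in these data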
Target sequence (Q96RJ0 whole entry, looked up): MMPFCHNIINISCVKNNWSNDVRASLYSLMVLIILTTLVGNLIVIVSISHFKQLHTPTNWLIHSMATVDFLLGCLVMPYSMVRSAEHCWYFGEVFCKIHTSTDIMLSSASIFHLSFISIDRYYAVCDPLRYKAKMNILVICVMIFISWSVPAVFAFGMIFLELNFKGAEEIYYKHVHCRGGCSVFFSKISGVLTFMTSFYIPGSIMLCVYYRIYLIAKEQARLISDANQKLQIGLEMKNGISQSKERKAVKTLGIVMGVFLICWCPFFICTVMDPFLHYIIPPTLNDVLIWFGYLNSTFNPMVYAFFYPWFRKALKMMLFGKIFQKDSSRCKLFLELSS
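System: CHO-derived RD-HGA16 cells with stable Gα16 and human TAAR1. Times: 17-24 h plating, Fluo-8 75 min 37 °C, 30 min RT. Measured by: calcium-sensitive Fluo-8 signal, excitation 470-495, emission 515-575 nm. Read-out basis: % activation relative to PEA EC100 response. Control set: DMSO and PEA EC100. Repeats: no replicates (n 1).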
TAAR1 antag: antagonists of human TAAR1; 360,000 compounds, 1.5% hits; Q96RJ0; inhibition, % at 3 µM; CHO RD-HGA16 TAAR1, Fluo-8 calcium fluorescence, antagonist;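 active = inhibition above a per-plate cutoff, the mean inhibition of test compounds on that plate plus 3 SD, cut at about 49% in these data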
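Test system: RD-HGA16 CHO cells with stable hTAAR1 and Gα16 / Probe or stimulus: EC80 β-phenethylamine stimulus / Times: seeding 17-24 h prior, 75-min 37 °C, 30-min RT dye loading / Detection: Fluo-8 calcium-sensitive fluorescence / Read-out basis: % inhibition scaled between DMSO and EC80 PEA controls / Repeats: singlicate, one well per test compound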
VLA-4 inh: inhibition in a human VLA-4 binding assay | 330,000 compounds, 0.2% hits | inhibition, % (about 7 µM as worked out from the volumes in the protocol) | AID 2557 | VLA-4 expressing cells, ligand binding flow cytometry | P13612; in the data active = inhibition above about 50%
Platelet DG rel: platelet dense granule release activity; human platelet-rich plasma, SFLLRN dense granule ATP release, luminescence; inhibition, %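 (compounds screened at 7.5 µM in platelet-rich plasma)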; 300,000 compounds, 0.22% hits;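 active = mean replicate score, as percent of positive control, at or above 50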
Rce1 inh: yeast Ras-converting enzyme inhibition. Q03530. yeast membranes, quenched prenylated peptide cleavage fluorescence. calls only. 290,000 compounds, 0.27% hits;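 active = fall in fluorescence gain of 50% or more versus controls, with final raw signal at or below 3038400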
Numbers stand for hits; i = inactive; nt = not tested or not shown; + = active, no number.

SMILES | TAAR1 agonist | TAAR1 antag | VLA-4 inh | Platelet DG rel | Rce1 inh
O=C(Nc1ccc(S(=O)(=O)C(F)F)cc1)c1cccc(S(=O)(=O)N2CCOCC2)c1 | i | 59.5 | i | i | i
Cc1nn(C(=O)CCC(=O)NCc2cccc(F)c2)c2ccccc12 | i | i | i | i | i
Cc1c(NC(=O)c2cc(-c3ccc(Cl)cc3)on2)c(=O)n(-c2ccccc2)n1C | i | i | i | i | i
CN(C)CCCN(C(=O)c1cc(-c2cccs2)nc2ccccc12)c1nc2ccc(F)cc2s1 | i | i | i | i | +
O=C(COC(=O)c1c(F)cccc1F)Nc1cccc(S(=O)(=O)N2CCCCC2)c1 | i | 50 | nt | nt | nt
Cc1cc2ncc(C(=O)Nc3ccccc3)c(C)n2n1 | i | i | i | i | i
COc1cc(/C=N/Nc2ncc(C(F)(F)F)cc2Cl)cc(OC)c1O | i | i | i | i | i
CCOC(=O)C1=C(COC(=O)CCc2ccc(F)cc2)NC(=O)NC1C (centres undefined) | i | i | i | nt | nt
COC(=O)c1cc2c(c3c4cc(F)ccc4n(S(=O)(=O)c4cccc(C)c4)c13)C(=O)N(Cc1ccc(C(F)(F)F)cc1)C2 | i | i | nt | nt | nt
Cc1cccnc1NC(=O)CNC(=O)COc1ccccc1 | i | i | i | i | i
O=C(NCCCN1CCOCC1)c1ccc2c(c1)N(Cc1c(F)cccc1Cl)C(=O)CS2 | i | i | i | i | i
NC(CSCc1ccccc1Cl)C(=O)O (centres undefined) | i | i | i | i | i
FC(F)(F)c1ccccc1Cc1c(-c2cccc(Cl)c2)nc2c3ccccc3ccn12 | i | i | nt | nt | nt
CC(C)Cc1nnc(NC(=O)CCC(=O)NC2CCCCCC2)s1 | i | i | i | i | i
Cc1ccc(NS(=O)(=O)c2ccc(C(=O)N3CCCN(C)CC3)cc2)cc1 | i | i | i | i | i
CN1CCc2c(sc(NC(=O)c3ccc(S(=O)(=O)N4CCc5ccccc54)cc3)c2C(N)=O)C1 | i | 50 | i | i | i
O=C(CCN1C(=O)/C(=C/c2ccccc2)SC1=S)NNC(=O)c1cccnc1 | i | 59.9 | i | i | i
COc1cc(/C=N/NC(=O)NC23CC4CC(CC(C4)C2)C3)ccc1OCC(N)=O | i | 58.1 | i | i | i
CC1(C)NC(=O)N(CC(O)COc2ccccc2C(=O)Nc2ccccc2)C1=O (centres undefined) | i | i | i | i | i
O=C1CC[C@@H](C(=O)O)N1 | i | i | i | nt | nt
Cc1nc2scc(-c3ccc(C(C)(C)C)cc3)c2c(=O)n1N | i | 51.0 | i | i | i
O=[N+]([O-])c1ccc(O)c(/C=N/Nc2ccccn2)c1 | 44.6 | 72.9 | i | i | i
Cc1cc(C)nc(N2CCCC(C(=O)Nc3ccc4c(c3)OCO4)C2)n1 (centres undefined) | 38 | 67 | i | i | i
O=C(N=C1SC2CS(=O)(=O)CC2N1c1cccc(F)c1)C1CC1 (centres undefined) | i | i | i | i | i
COc1ccccc1N(Cc1ccccc1)S(=O)(=O)c1cccc(C(=O)Nc2ccc(C)cn2)c1 | i | 50 | i | i | i
SMILES | TAAR1 agonist | TAAR1 antag | VLA-4 inh | Platelet DG rel | Rce1 inh
COc1ccc(CCNc2ccc(N3C(=O)CC(C)C3=O)cc2[N+](=O)[O-])cc1OC (centres undefined) | i | 50 | i | i | i
CCCC1NC(=O)c2cc3ccccc3cc2-n2c1nc1ccc(F)cc1c2=O (centres undefined) | i | i | nt | nt | nt
Cc1cc(C)n2cc(CSC3=NCCS3)nc2n1 | i | i | i | i | +
O=C(CSc1ccccc1C(=O)O)NC1CCCCCC1 | i | i | i | i | i
CCCCCOc1ccc(/C(C)=N/NC2=NCCN2)cc1 | i | i | i | i | i
CCN(CC)S(=O)(=O)c1ccc(NC(=O)C2c3ccccc3Oc3ccccc32)cc1 | 41.3 | i | i | i | i
CN(C)S(=O)(=O)c1cccc(NC(=O)COC(=O)c2cc(-c3cccc(Br)c3)nc3ccccc23)c1 | i | i | i | i | i
CC1=C(C(=O)N(C)C)CC(CC(=O)NCCc2ccccn2)C(=O)N1Cc1ccc(F)cc1 (centres undefined) | 41.0 | i | nt | nt | nt
CC1(C(=O)NCc2cccs2)Cc2c(-c3ccc4c(c3)OCO4)ccnc2O1 (centres undefined) | i | i | nt | nt | nt
CN1C(C(=O)N2CCc3ccccc3C2)=CC(c2ccc(F)cc2)=NS1(=O)=O | 42 | i | i | i | i
O=C(NCC1CCN(C(=O)C(=O)c2cccs2)CC1)c1cccnc1 | i | i | nt | nt | nt
